Published values of several laboratories.
Each line is one published result; the experiments were not run side by side.
CDK3: Cyclin-dependent kinase 3 (CDK3, Homo sapiens, UniProt Q00526)
CDK3 with cyclin E: Cyclin-dependent kinase 3, with cyclin E (CDK3, Homo sapiens, UniProt Q00526)

SMILES	target	effect on	mode	method	concentration	endpoint	result
C[C@]1(O)CCCN(c2nc(Nc3ccc(S(=O)(=O)N[C@H]4CC[C@H](CN5CCN(c6ccc(C7CCC(=O)NC7=O)cc6F)CC5)CC4)cc3Cl)ncc2C(F)(F)F)C1 (some centres unmarked)	CDK3	binding	–	competition with immobilised ligand	1 µM	remaining binding	69%
C1=C/COCc2cc(ccc2OCCN2CCCC2)Nc2nccc(n2)-c2cccc(c2)COC/1	CDK3	cell-free assay	–	–	0.1 µM	remaining signal	100%
C[C@]1(O)CCCN(c2nc(Nc3ccc(S(=O)(=O)N[C@H]4CC[C@H](CN5CCN(c6ccc(C7CCC(=O)NC7=O)cc6F)CC5)CC4)cc3F)ncc2C(F)(F)F)C1 (some centres unmarked)	CDK3	binding	–	competition with immobilised ligand	1 µM	remaining binding	74%
CCCCC(=O)Nc1ccc(-c2ccc3ncn(CCC)c(=O)c3c2)cn1	CDK3	binding	–	competition with immobilised ligand	0.5 µM	remaining binding	93%
CC#CC(=O)N1CCC[C@H]1c1nc(-c2ccc(C(=O)Nc3ccccn3)cc2)c2c(N)nccn12	CDK3	enzyme activity	inhibitor	–	1 µM	inhibition	8%
Cc1ccc(NC(=O)c2ccnc(C(F)(F)F)c2)cc1-c1cc(OCCO)nc(N2CCOCC2)c1	CDK3	binding	–	competition with immobilised ligand	1 µM	remaining binding	89%
CC(C)S(=O)(=O)c1ccc2nccc(Nc3ccc4sc(C5CCCC5)nc4c3)c2c1	CDK3 with cyclin E	enzyme activity	inhibitor	–	1 µM	activity vs control	96.5%
COc1ccc2oc(-c3ccc4nc(N)oc4c3)c/c(=N\c3ccccc3NC(=O)CCN)c2c1	CDK3 with cyclin E	binding	–	–	1 µM	remaining binding	108%
N#Cc1ccc(NC(=O)Nc2ccccc2)cc1	CDK3	cell-free assay	–	competition with immobilised ligand	25 µM	remaining binding	98%
CN1CCN(C(=O)c2ccc(NC(=O)Nc3ccc(N(C)c4ccnc(Nc5ccc(CS(C)(=O)=O)cc5)n4)cc3)cc2)CC1	CDK3	binding	–	competition with immobilised ligand	1 µM	remaining binding	100%
C=CC(=O)N1CCC([C@@H]2CCNc3c(C(N)=O)c(-c4ccc(Oc5ccccc5)cc4)nn32)CC1	CDK3	enzyme activity	inhibitor	–	1 µM	inhibition	8%
